pEC50: −log10 of the molar value. Values after ≈ are worked out from the molar mass of the structure shown.
Columns and labels:
[1] = test system: Trypanosoma brucei brucei; experiment: Antitrypanosomal activity against Trypanosoma brucei brucei 221 after 48 hrs by Cell Titre Glo assay; format: functional, organism-based; settings: Trypanosoma brucei, 221, 48 h
Method in brief: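 Bloodstream-form parasites grown in HMI-9 with 10% heat-inactivated FBS, 10% Serum Plus and penicillin/streptomycin at 37 °C, 5% CO₂, to 1 × 10⁶ cells/mL. Diluted to 1 × 10⁴ cells/mL, then dosed with a DMSO dilution series by pin transfer. Incubated 48 h at 37 °C, 5% CO₂. Viability read by CellTiter-Glo luminescence. EC₅₀ from a variable-slope sigmoidal fit. Mean of six replicates, errors as 95% CI.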

[2] = test system: BJ; experiment: Cytotoxicity against human BJ cells after 72 hrs by Cell Titre Glo assay; format: cell-based
Method in brief: (§1)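 Human cells grown to 80% confluence were plated in 384-well format and received compound dilutions by pin tool. After 72 h at 37 °C in 5% CO2, viability was measured by CellTiter-Glo luminescence.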

[3] = test system: HepG2; experiment: Cytotoxicity against human HepG2 cells after 72 hrs by Cell Titre Glo assay; format: cell-based; settings: HepG2, 72 h; method in brief: as §1
[4] = test system: HEK293; experiment: Cytotoxicity against HEK293 cells after 72 hrs by Cell Titre Glo assay; format: cell-based; settings: Homo sapiens, HEK293, 72 h; method in brief: as §1
[5] = test system: Raji; experiment: Cytotoxicity against human Raji cells after 72 hrs by Cell Titre Glo assay; format: cell-based; method in brief: as §1
[6] = Kinetic solubility of the compound in PBS buffer at pH 7.4 after 18 hrs by UV spectrophotometric analysis; format: physicochemical; settings: for solubility kinetic at 18 h: PBS buffer, pH 7.4, read-out: Kinetic_solubility; for Kinetic_solubility: buffer, pH 7.4, 18 h, BLD = below limit of detection
Method in brief: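 Compound from a 10 mM stock was added to PBS pH 7.4 and left 18 h at room temperature. The suspension was filtered, and the filtrate was mixed 1:1 with 1-propanol. Solubility was derived from UV spectrum AUC (250–500 nm) relative to a 1-propanol/PBS reference. Run in triplicate.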

[7] = Permeability of the compound at pH 7.4 by PAMPA; format: ADME; settings: for permeability: pampa, BLD = below limit of detection; for Papp: PAMPA, read-out: permeability
Method in brief: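 Compound (10 mM DMSO stock) was diluted in system solution buffer pH 7.4 and placed in the donor chamber of a PAMPA sandwich whose membrane was coated with GIT lipid. Acceptor buffer filled the acceptor chamber, and the assembly was stirred for 30 min. Donor and acceptor UV spectra (250–500 nm) were compared with a reference to give the permeability coefficient. Run in triplicate.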

| Compound | pEC50 [1] | solubility kinetic at 18 h [6] | permeability [7] | Papp [7] | Kinetic_solubility [6] | pEC50 [2] | pEC50 [3] | pEC50 [4] | pEC50 [5] |
| --- | --- | --- | --- | --- | --- | --- | --- | --- | --- |
| O=C(CNc1ccc(-c2nc3ccccc3s2)cc1)c1cc([N+](=O)[O-])ccc1Cl | < 4.80 | – | – | – | – | < 4.57 | < 4.57 | < 4.57 | < 4.57 |
| O=C(Nc1cccc(-c2ccccc2)c1)c1cc([N+](=O)[O-])ccc1Cl | 5.92 | 0.41 µM (≈ 0.145 µg/mL) | BLD | – | – | < 4.57 | < 4.57 | 4.66 | < 4.57 |
| Cc1cc(NC(=O)c2cc([N+](=O)[O-])ccc2Cl)cc(-c2nc3ccccc3s2)c1O | < 5.00 | 0.43 µM (≈ 0.189 µg/mL) | – | 48 ×10⁻⁶ cm/s | – | < 4.60 | < 4.60 | < 4.60 | < 4.60 |
| O=C(Nc1nc(-c2ccc(Cl)cc2)cs1)c1cc([N+](=O)[O-])ccc1Cl | 5.34 | – | – | 3 ×10⁻⁶ cm/s | BLD | 4.74 | < 4.57 | 4.82 | 4.92 |
| O=C(Nc1cc(C(F)(F)F)cc(C(F)(F)F)c1)c1cc([N+](=O)[O-])ccc1Cl | 5.02 | – | – | 44 ×10⁻⁶ cm/s | BLD | 4.66 | < 4.57 | 4.85 | 4.85 |
| O=C(Nc1ccccc1-c1nc2ccccc2s1)c1cc([N+](=O)[O-])ccc1Cl | < 4.48 | – | – | – | – | < 4.57 | < 4.57 | < 4.57 | < 4.57 |
| O=C(Nc1nc(-c2cccc(F)c2)cs1)c1cc([N+](=O)[O-])ccc1Cl | 5.46 | 0.78 µM (≈ 0.295 µg/mL) | – | 3 ×10⁻⁶ cm/s | – | 4.62 | 4.74 | 5.06 | 4.96 |
| O=C(Nc1cccc(-c2nc3ccccc3[nH]2)c1)c1cc([N+](=O)[O-])ccc1Cl | 4.59 | 1.4 µM (≈ 0.55 µg/mL) | – | 352 ×10⁻⁶ cm/s | – | < 4.57 | < 4.57 | < 4.57 | 4.68 |
| COc1ccc(NC(=O)c2cc([N+](=O)[O-])ccc2Cl)cc1-c1nc2ccccc2s1 | 5.44 | 0.26 µM (≈ 0.114 µg/mL) | BLD | – | – | < 4.60 | < 4.60 | < 4.60 | < 4.60 |
| O=C(Nc1nc2c(Cl)cccc2s1)c1cc([N+](=O)[O-])ccc1Cl | 4.92 | 0.72 µM (≈ 0.265 µg/mL) | – | 242 ×10⁻⁶ cm/s | – | < 4.57 | < 4.57 | < 4.57 | 4.82 |
| O=C(Nc1nc2ccc(F)cc2s1)c1cc([N+](=O)[O-])ccc1Cl | 5.25 | 0.57 µM (≈ 0.2 µg/mL) | – | 10 ×10⁻⁶ cm/s | – | < 4.57 | < 4.57 | < 4.57 | < 4.57 |
| O=C(Nc1ccc(-c2nc3ccccc3s2)cc1)c1cc([N+](=O)[O-])ccc1Cl | 5.96 | – | BLD | – | BLD | < 4.57 | < 4.57 | < 4.57 | < 4.57 |
| O=C(Nc1ccc(Cl)cc1)c1cc([N+](=O)[O-])ccc1Cl | – | – | – | – | – | < 4.57 | < 4.57 | < 4.57 | < 4.57 |

The remaining compounds from weak to strong by pEC50 [1], led by results:

| pEC50 [1] | solubility kinetic at 18 h [6] | permeability [7] | Papp [7] | Kinetic_solubility [6] | Compound | pEC50 [2] | pEC50 [3] | pEC50 [4] | pEC50 [5] |
| --- | --- | --- | --- | --- | --- | --- | --- | --- | --- |
| 6.14 | – | – | < 1 ×10⁻⁶ cm/s | BLD | Cc1ccc(-c2nc3ccccc3s2)cc1NC(=O)c1cc([N+](=O)[O-])c(N2CCCCC2)cc1Cl | < 4.60 | < 4.60 | < 4.60 | < 4.60 |
| 6.17 | – | BLD | – | BLD | Cc1c(NC(=O)c2cc([N+](=O)[O-])ccc2Cl)cccc1-c1nc2ccccc2s1 | < 4.60 | < 4.60 | < 4.60 | < 4.60 |
| 6.19 | 0.21 µM (≈ 0.119 µg/mL) | – | 5 ×10⁻⁶ cm/s | – | COc1ccc(-c2nc3ccccc3s2)cc1NC(=O)c1cc([N+](=O)[O-])c(N2CCC(C(=O)O)CC2)cc1Cl | < 4.60 | < 4.60 | < 4.60 | < 4.60 |
| 6.28 | 0.19 µM (≈ 0.0969 µg/mL) | – | 10 ×10⁻⁶ cm/s | – | CCOC(=O)Cc1cc(Cl)c(C(=O)Nc2cc(-c3nc4ccccc4s3)ccc2C)cc1[N+](=O)[O-] | < 4.60 | < 4.60 | < 4.60 | < 4.60 |
| 6.30 | 0.59 µM (≈ 0.325 µg/mL) | – | 17 ×10⁻⁶ cm/s | – | Cc1ccc(-c2nc3ccccc3s2)cc1NC(=O)c1cc([N+](=O)[O-])c(N2CCC(C(=O)O)CC2)cc1Cl | < 4.60 | < 4.60 | < 4.60 | < 4.60 |
| 6.49 | 0.41 µM (≈ 0.182 µg/mL) | – | 3 ×10⁻⁶ cm/s | – | O=C(Nc1ccc(Cl)c(-c2nc3ccccc3s2)c1)c1cc([N+](=O)[O-])ccc1Cl | < 4.60 | < 4.60 | < 4.60 | < 4.60 |
| 6.51 | – | – | 24 ×10⁻⁶ cm/s | BLD | COC(=O)C1CCN(c2cc(Cl)c(C(=O)Nc3cc(-c4nc5ccccc5s4)ccc3C)cc2[N+](=O)[O-])CC1 | < 4.60 | < 4.60 | < 4.60 | < 4.60 |
| 6.52 | – | – | 214 ×10⁻⁶ cm/s | BLD | O=C(Nc1cc(-c2nc3ccccc3o2)ccc1F)c1cc([N+](=O)[O-])ccc1Cl | < 4.60 | < 4.60 | < 4.60 | < 4.60 |
| 6.62 | 0.1 µM (≈ 0.0444 µg/mL) | BLD | – | – | O=C(Nc1cc(-c2nc3ccccc3s2)ccc1Cl)c1cc([N+](=O)[O-])ccc1Cl | < 4.60 | < 4.60 | < 4.60 | < 4.60 |
| 6.66 | 0.09 µM (≈ 0.0381 µg/mL) | – | 105 ×10⁻⁶ cm/s | – | Cc1cc(NC(=O)c2cc([N+](=O)[O-])ccc2Cl)cc(-c2nc3ccccc3o2)c1O | < 4.60 | < 4.60 | < 4.60 | < 4.60 |
| 6.92 | 0.09 µM (≈ 0.0381 µg/mL) | – | 274 ×10⁻⁶ cm/s | – | COc1ccc(-c2nc3ccccc3o2)cc1NC(=O)c1cc([N+](=O)[O-])ccc1Cl | < 4.60 | < 4.60 | < 4.60 | < 4.60 |
| 7.70 | 0.31 µM (≈ 0.126 µg/mL) | BLD | – | – | Cc1ccc(-c2nc3ccccc3o2)cc1NC(=O)c1cc([N+](=O)[O-])ccc1Cl | < 4.85 | < 4.85 | < 4.85 | < 4.85 |

Reference: ChEMBL document CHEMBL2321751, “Optimization of chloronitrobenzamides (CNBs) as therapeutic leads for human African trypanosomiasis (HAT)” (J Med Chem, 2013)
